# What was measured:
# Format in all cases: functional
# Mythimna separata [1] = assay: Larvicidal activity against fourth-instar larval stage of Mythimna separata (Oriental armyworm) in compound-pretreated corn leaves assessed as mortality at 50 mg/kg at 25 +/-1 degC measured after 4 days
# In short: (§1)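 Insects were reared in the laboratory and tested at 25 ± 1 °C, with repeats as statistics required. Larvae were scored dead or alive. Mortality was corrected by Abbott's formula and expressed on a 0–100 scale, where 0 is no activity and 100 is total kill.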
# Mythimna separata [2] = assay: Larvicidal activity against fourth-instar larval stage of Mythimna separata (Oriental armyworm) in compound-pretreated corn leaves assessed as mortality at 10 mg/kg at 25 +/-1 degC measured after 4 days; in short: as §1
# Mythimna separata [3] = assay: Larvicidal activity against fourth-instar larval stage of Mythimna separata (Oriental armyworm) in compound-pretreated corn leaves assessed as mortality at 200 mg/kg at 25 +/-1 degC measured after 4 days; in short: as §1
# Mythimna separata [4] = assay: Larvicidal activity against fourth-instar larval stage of Mythimna separata (Oriental armyworm) in compound-pretreated corn leaves assessed as mortality at 100 mg/kg at 25 +/-1 degC measured after 4 days; in short: as §1
# Mythimna separata [5] = assay: Larvicidal activity against fourth-instar larval stage of Mythimna separata (Oriental armyworm) in compound-pretreated corn leaves assessed as mortality at 30 mg/kg at 25 +/-1 degC measured after 4 days; in short: as §1
# Mythimna separata [6] = assay: Larvicidal activity against fourth-instar larval stage of Mythimna separata (Oriental armyworm) in compound-pretreated corn leaves assessed as mortality at 40 mg/kg at 25 +/-1 degC measured after 4 days; in short: as §1
# Mythimna separata [7] = assay: Larvicidal activity against fourth-instar larval stage of Mythimna separata (Oriental armyworm) in compound-pretreated corn leaves assessed as mortality at 20 mg/kg at 25 +/-1 degC measured after 4 days; in short: as §1
# Mythimna separata [8] = assay: Larvicidal activity against fourth-instar larval stage of Mythimna separata (Oriental armyworm) in compound-pretreated corn leaves assessed as mortality at 5 mg/kg at 25 +/-1 degC measured after 4 days; in short: as §1
# Mythimna separata [9] = assay: Larvicidal activity against fourth-instar larval stage of Mythimna separata (Oriental armyworm) in compound-pretreated corn leaves assessed as mortality at 2.5 mg/kg at 25 +/-1 degC measured after 4 days; in short: as §1
# Mythimna separata [10] = assay: Larvicidal activity against fourth-instar larval stage of Mythimna separata (Oriental armyworm) in compound-pretreated corn leaves assessed as mortality at 25 mg/kg at 25 +/-1 degC measured after 4 days; in short: as §1
# Plutella xylostella [11] = assay: Larvicidal activity against second-instar larval stage of Plutella xylostella (diamondback moth) in cabbage leaves assessed as mortality at 25 +/-1 degC treated for 15 secs before larval infestation measured after 6 days by leaf-dip method; conditions: 144 h
# In short: (§2)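 Leaf-dip assay on laboratory-reared diamondback moth larvae at 25 ± 1 °C. Fresh cabbage leaf disks 1.8 cm across were dipped in test solution for 15 s. Larvae were scored dead or alive, and mortality was corrected by Abbott's formula. Mortality-regression data were put through Finney probit analysis to give LC50 for the test compounds and the parent reference.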
# Plutella xylostella [12] = assay: Toxic ratio of RH-5992 LC50 to compound LC50 for second-instar larval stage of Plutella xylostella (diamondback moth) measured after 6 days by leaf-dip method; in short: as §2
Structure (SMILES),mortality at 50 mg/kg (Mythimna separata [1]) [%],mortality at 10 mg/kg (Mythimna separata [2]) [%],mortality at 200 mg/kg (Mythimna separata [3]) [%],mortality at 100 mg/kg (Mythimna separata [4]) [%],mortality at 30 mg/kg (Mythimna separata [5]) [%],mortality at 40 mg/kg (Mythimna separata [6]) [%],mortality at 20 mg/kg (Mythimna separata [7]) [%],mortality at 5 mg/kg (Mythimna separata [8]) [%],mortality at 2.5 mg/kg (Mythimna separata [9]) [%],mortality at 25 mg/kg (Mythimna separata [10]) [%],LC50 (Plutella xylostella [11]) [µg/mL],RatioLC50 (Plutella xylostella [12])
Cc1cccc(C(=O)N(NC(=O)c2ccc(Cl)cc2)C(C)(C)C)c1,90,0,100,100,–,–,–,–,–,–,–,–
Cc1cc(C)cc(C(=O)N(N(SSN(C(=O)c2ccc(Cl)cc2)N(C(=O)c2cc(C)cc(C)c2)C(C)(C)C)C(=O)c2ccc(Cl)cc2)C(C)(C)C)c1,60,0,100,90,–,–,–,–,–,–,–,–
CC(C)(C)N(C(=O)c1ccccc1)N(SSN(C(=O)c1ccc(Cl)cc1)N(C(=O)c1ccccc1)C(C)(C)C)C(=O)c1ccc(Cl)cc1,100,10,–,100,85,100,75,–,–,–,–,–
CCCSSN(C(=O)c1ccc(Cl)cc1)N(C(=O)c1ccccc1)C(C)(C)C,–,80,–,–,–,–,–,20,0,100,–,–
Cc1cc(C)cc(C(=O)N(NC(=O)c2ccc(Cl)cc2)C(C)(C)C)c1,100,30,100,100,–,100,50,–,–,–,–,–
CCOC(=O)CCN(Cc1ccccc1)SN(Cc1ccc(CC)cc1)N(C(=O)c1cc(C)cc(C)c1)C(C)(C)C,–,–,–,–,–,–,–,–,100,–,–,–
CCCSSN(C(=O)c1cccc(OC)c1C)N(C(=O)c1cc(C)cc(C)c1)C(C)(C)C,–,100,–,–,–,–,–,100,100,100,–,–
CCCSSN(C(=O)c1ccc2c(c1C)OC(C)C2)N(C(=O)c1cc(C)cc(C)c1)C(C)(C)C (stereo not drawn),–,100,–,–,–,–,–,100,100,100,–,–
CC(C)(C)N(NC(=O)c1ccccc1)C(=O)c1ccccc1 [RH-5849],95,0,–,–,–,–,–,–,–,70,–,–
CCCCSSN(C(=O)c1cccc(OC)c1C)N(C(=O)c1cc(C)cc(C)c1)C(C)(C)C,–,100,–,–,–,–,–,100,100,100,–,–
Cc1cc(C)cc(C(=O)N(NC(=O)c2ccccc2)C(C)(C)C)c1,80,10,100,100,–,–,–,–,–,–,–,–
CCCCSSN(C(=O)c1ccc2c(c1C)OC(C)C2)N(C(=O)c1cc(C)cc(C)c1)C(C)(C)C (stereo not drawn),–,100,–,–,–,–,–,100,80,100,–,–
CCc1ccc(CN(SNc2ccc(C)cc2)N(C(=O)c2cc(C)cc(C)c2)C(C)(C)C)cc1,–,–,–,–,–,–,–,–,100,–,–,–
Cc1cccc(C(=O)N(NC(=O)c2ccccc2)C(C)(C)C)c1,30,0,100,50,–,–,–,–,–,–,–,–
CCc1ccc(CN(SNc2ccc(Cl)cc2)N(C(=O)c2cc(C)cc(C)c2)C(C)(C)C)cc1,–,90,–,–,–,–,–,80,0,100,–,–
Cc1cccc(C(=O)N(N(SSN(C(=O)c2ccc(Cl)cc2)N(C(=O)c2cccc(C)c2)C(C)(C)C)C(=O)c2ccc(Cl)cc2)C(C)(C)C)c1,100,0,100,100,–,–,–,–,–,–,–,–
Cc1cc(C)cc(C(=O)N(N(SSN(C(=O)c2ccccc2)N(C(=O)c2cc(C)cc(C)c2)C(C)(C)C)C(=O)c2ccccc2)C(C)(C)C)c1,10,0,100,70,–,–,–,–,–,–,–,–
CCCCSSN(C(=O)c1ccccc1)N(C(=O)c1ccccc1)C(C)(C)C,100,0,–,–,–,–,–,–,–,90,–,–
CCCSSN(C(=O)c1ccccc1)N(C(=O)c1ccccc1)C(C)(C)C,100,0,–,–,–,–,–,–,–,90,–,–
CCCCSSN(C(=O)c1ccc(CC)cc1)N(C(=O)c1cc(C)cc(C)c1)C(C)(C)C,–,100,–,–,–,–,–,100,90,–,–,–
CCCSSN(C(=O)c1ccc(CC)cc1)N(C(=O)c1cc(C)cc(C)c1)C(C)(C)C,–,100,–,–,–,–,–,100,100,–,–,–
CCc1ccc(C(=O)NN(C(=O)c2cc(C)cc(C)c2)C(C)(C)C)cc1 [TEBUFENOZIDE],100,75,100,100,100,100,100,95,55,–,56.9,1
CC(C)(C)N(C(=O)c1ccccc1)N(SSN(C(=O)c1ccccc1)N(C(=O)c1ccccc1)C(C)(C)C)C(=O)c1ccccc1,60,5,95,85,–,–,–,–,–,–,–,–
CCc1ccc(C(=O)N(SSN(C(=O)c2ccc(CC)cc2)N(C(=O)c2cc(C)cc(C)c2)C(C)(C)C)N(C(=O)c2cc(C)cc(C)c2)C(C)(C)C)cc1,100,10,100,100,100,100,95,–,–,–,–,–
Cc1cccc(C(=O)N(N(SSN(C(=O)c2ccccc2)N(C(=O)c2cccc(C)c2)C(C)(C)C)C(=O)c2ccccc2)C(C)(C)C)c1,10,0,100,50,–,–,–,–,–,–,–,–
CC(C)(C)N(NC(=O)c1ccc(Cl)cc1)C(=O)c1ccccc1 [HALOFENOZIDE],100,0,100,100,95,100,85,70,10,–,–,–
Cc1cc(C)cc(C(=O)N(NC(=O)c2ccc3c(c2C)OC(C)C3)C(C)(C)C)c1 (stereo not drawn) [FUXIAN],–,–,–,–,–,–,–,100,90,–,–,–
CCCCSSN(C(=O)c1ccc(Cl)cc1)N(C(=O)c1ccccc1)C(C)(C)C,–,90,–,–,–,–,–,30,0,100,–,–
